# FLuc inhib CS – Photinus pyralis luciferase inhibition counter-screen; P08659; inhibition, % at 10 µM; ATPLite firefly luciferase biochemical luminescence, 10 min; hit rate 1.5% among 200,000;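 active = inhibition above about 50% when tested at 10 µM, limit read from the data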
# Target sequence (P08659 whole entry, looked up): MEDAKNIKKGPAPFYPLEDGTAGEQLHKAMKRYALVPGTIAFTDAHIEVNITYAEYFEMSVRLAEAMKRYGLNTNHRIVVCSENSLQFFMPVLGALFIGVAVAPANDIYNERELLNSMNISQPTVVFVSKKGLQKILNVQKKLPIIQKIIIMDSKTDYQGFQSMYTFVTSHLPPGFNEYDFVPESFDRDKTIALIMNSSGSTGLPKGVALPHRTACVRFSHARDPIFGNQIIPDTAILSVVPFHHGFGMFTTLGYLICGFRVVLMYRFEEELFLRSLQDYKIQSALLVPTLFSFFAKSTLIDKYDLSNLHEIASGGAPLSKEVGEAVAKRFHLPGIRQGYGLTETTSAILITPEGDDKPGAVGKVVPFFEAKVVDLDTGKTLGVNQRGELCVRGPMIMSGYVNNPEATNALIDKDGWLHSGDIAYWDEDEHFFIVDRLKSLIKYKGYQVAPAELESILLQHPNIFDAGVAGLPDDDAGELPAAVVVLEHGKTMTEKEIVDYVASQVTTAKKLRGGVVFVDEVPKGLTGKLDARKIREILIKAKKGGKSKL
# FLuc stim CS – firefly luciferase counter-screen for stimulation assays; activation factor at 10 µM; 200,000 tested, under 10 active; ATPlite luciferase biochemical, luminescence, 10 min; 0 = ATP-free wells, 1 = DMSO control; P08659;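 active = luciferase activation factor, scaled between plate controls, of at least 2 with compound at 10 µM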
#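 Material: Luciferase/luciferin reagent mix | Doses: Test compounds dosed from 2 mM stocks in 100% DMSO | Timing: 10 min incubation after luciferase reagent addition, room temperature | Measured by: Luminescence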
# PPC-1+TRAIL kill – kills PPC-1 cancer cells in the presence of TRAIL; PPC-1 cells + TRAIL, ATPLite viability luminescence; hit rate 0.41% among 220,000; cell killing (% activity), % at 4 µM or 5 µM;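 active = cell killing above 50% in the first pass at 4 µM, then a duplicate retest at 5 µM averaging 50% or more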;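 also: plate controls were cells with TRAIL plus DMSO for no effect and medium-only wells lacking cells for full effect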
# APP 5'UTR act – activates APP 5'UTR luciferase reporter. SH-SY5Y APP 5'UTR luciferase reporter, luminescence; zero percent = DMSO vehicle wells. activation, % at 2 µM. hit rate 1% among 190,000. AID 1276;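 active = activation above a set limit, based on mean plus 3 SD of controls, cut at about 140% in these data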
# TRAIL sens C8 – sensitizes caspase-8 expressing cells to TRAIL. NB7+C8 cells + TRAIL, ATPlite viability luminescence. inhibition (viability loss, TRAIL sensitization), % at 10 µM. hit rate 1% among 360,000. AID 624354;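 active = compounds causing at least 50% loss of cell viability in the single-dose screen, relative to plate controls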
# NF-kB neuron act – NF-kB expression increase, human neuronal cells | NF-kB reporter expression; stronger effect = higher value | fold change at 12.5 µM | hit rate 1.6% among 190,000 | AID 1239; in the data active = fold change above about 3.3
# PPC1 cytotox – PPC-1 cell cytotoxicity | hit rate 50% among 1,200 | shares compounds with PPC-1+TRAIL kill | PPC-1 viability, ATPlite luminescence, overnight | cytotoxicity, % at 5 µM | AID 1447;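 active = reconfirmed compounds whose average cytotoxicity reaches 50% or more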;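 also: 0% = DMSO-treated cells and 100% = wells holding medium but no cells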
# * = called active by the depositor; · = not tested or not shown. This is a sample that favours compounds with a hit; in the whole collection about 2.2% have one here.
SMILES,FLuc inhib CS,FLuc stim CS,PPC-1+TRAIL kill,APP 5'UTR act,TRAIL sens C8,NF-kB neuron act,PPC1 cytotox
Cc1ccn2cc(-c3ccc(NS(=O)(=O)c4ccccc4)cc3)nc2c1,-4,1,9,7,-30,1.2,·
Cc1ccc(NN2C(=O)C=C(c3ccc(Cl)cc3)C2=O)cc1,0,1,3,-6,5,1.1,2
Cc1cc2c(=Cc3ccc(N(C)C)cc3)c3ccccc3n2[n+]1C,·,·,·,·,31,·,·
COc1ccc(S(=O)(=O)Nc2ccccn2)c(C)c1C,-2,1,-5,15,-3,0.88,-2
COc1cccc(-c2nnc(Nc3nc4c(F)cccc4s3)o2)c1,88*,0.1,44,49,71*,2.3,48
Cc1ccc(C(C)C)cc1C(=O)CC1(O)C(=O)N(C)c2ccccc21 (stereo not given),-5,1.1,-3,11,0,1.1,-7
Cc1ccc(C(=O)Nc2nccs2)cc1,83*,0.2,7,91,24,3.5*,4
Cc1ccc(C(=O)N/N=C\C=C\c2ccccc2[N+](=O)[O-])cn1,1,1,33,-22,3,1.2,·
COC(=O)C1C(=O)N(S(=O)(=O)c2ccc([N+](=O)[O-])cc2)c2ccccc21 (stereo not given),·,·,·,·,-3,·,·
Cc1ccc2c(c1)Cc1nc3ccccc3nc1-2,87*,0.1,50,116,59*,2.8,·
O=C(Nc1nnc(SCC(=O)N2CCOCC2)s1)c1ccccc1Cl,85*,0.2,58*,·,69*,1.4,56*
O=C(Nc1nccs1)c1cc2c(s1)CCCCC2,94*,0.1,84*,37,90*,1.4,78*
COCCNC(=O)C1(C)CCCN(Cc2noc(-c3ccccc3OC)n2)C1 (stereo not given),·,·,·,·,-15,·,·
O=C(Nc1cccc2ccccc12)C12CC3CC(C1)CC(n1cnc([N+](=O)[O-])n1)(C3)C2,-8,1.1,4,-2,7,0.54,14
O=C(/C=C/c1ccc(Cl)cc1Cl)Nc1cccc(S(=O)(=O)NC2=NCCC2)c1,96*,0,87*,79,91*,7.2*,88*
Nc1nc2ncccn2c1-c1ccc(C(F)(F)F)cc1,·,·,·,·,-8,·,·
CCCCNC(=O)C1C(c2ccc(C(F)(F)F)cc2)=Nc2ccccc2N1C(=O)c1cccc2ccccc12 (stereo not given),·,·,·,·,-2,·,·
CCNC(=O)CN(c1ccccc1)S(=O)(=O)c1ccc(Cl)cc1,-7,1.1,-4,-6,-4,1.9,1
NC(=O)c1ccsc1NC(=O)c1ccc2c(c1)CCCC2,91*,0.1,78*,180*,85*,8.2*,76*
Cc1cccc2[nH]c3c(=O)n(CCN4CCNCC4)cnc3c12,3,1,24,2,25,0.94,·
CCCCCCCCN1C(=O)[C@H](CC(=O)N2CCN(C(=O)OCC)CC2)C[C@@]2(C(=O)OC)CC(C)(C)CC=C12,·,·,·,·,2,·,·
CCCCCCN1C=CC(=C2C(=O)c3ccccc3C2=O)C=C1,94*,0.1,81*,48,92*,1.3,80*
O=C(c1ccc2c3n(nc2c1)-c1ccccc1CO3)N1CCCCC1,·,·,58*,·,70*,·,60*
NS(=O)(=O)c1ccc(NC(=O)CSc2nnc(-c3ccc(O)cc3)o2)cc1,·,·,·,·,-9,·,·
C(=C\c1nc2ccccc2[nH]1)/c1ccccc1,94*,0.1,88*,192*,86*,3.1,88*
SMILES,FLuc inhib CS,FLuc stim CS,PPC-1+TRAIL kill,APP 5'UTR act,TRAIL sens C8,NF-kB neuron act,PPC1 cytotox
O=S(=O)(c1cccc(-c2nc3ccccc3s2)c1)N1CCCC1,-2,1,10,18,3,1.4,8
CC(=O)Nc1sc(C)c(C)c1C(=O)OCC(=O)N(C)c1c(N)n(Cc2ccccc2)c(=O)[nH]c1=O,·,·,·,·,-1,·,·
CCCc1nnc(SCc2ccc(OC)cc2)n1N,-1,1,-2,7,1,1.2,-16
O=C(c1[nH]c(C(F)(F)F)nc1-c1ccccc1)N1CCN(c2ncccc2C(F)(F)F)CC1,·,·,·,·,-15,·,·
Cc1nnc(NC(=O)c2cc3ccccc3o2)s1,·,·,·,·,42,·,·
CC1(C(=O)NS(=O)(=O)c2ccc(Cl)s2)CCN1C(=O)C1CCCCC1 (stereo not given),·,·,·,·,-13,·,·
Cc1cc(C(=O)CSc2nncs2)c(C)n1-c1c(C)n(C)n(-c2ccccc2)c1=O,-1,1,5,-5,-5,1.2,·
CC1=C(C(=O)N2CCCCCC2)CC(CC(=O)NCCCN(C)C)C(=O)N1Cc1ccc(F)cc1 (stereo not given),·,·,·,·,4,·,·
CS(=O)(=O)c1cccc(C(=O)OCC(=O)c2ccc3c(c2)OCCO3)c1,·,·,·,·,4,·,·
Cc1cc(/C=N/NC(=O)c2cccs2)c(C)n1-c1ccccc1,91*,0.1,69*,163*,61*,1.3,68*
Oc1ccc(N=Nc2ccc3c(c2)OCO3)c2ccccc12,·,·,34,·,·,·,32
COc1ccccc1CCNC(=O)c1c(N)[nH]c(C(=O)c2ccccc2)c1-c1ccc(Br)cc1,·,·,·,·,-4,·,·
O=C(Nc1cccc(S(=O)(=O)C(F)F)c1)c1ccc(S(=O)(=O)N2CCOCC2)cc1,-8,1.1,-4,-3,21,0.73,-6
COc1ccccc1CN1C(=O)C(C)ON=C1c1ccccc1F (stereo not given),·,·,·,·,18,·,·
O=C(O)/C=C/C(=O)Nc1ccccc1C(=O)OCC(=O)c1ccc2c(c1)OCCO2,96*,0,78*,37,53*,1.2,79*
O=C(O)CC(NC(=O)c1ccccc1NC(=O)c1ccccc1)C(=O)O (stereo not given),-4,1,5,10,-4,1.1,3
COc1ccccc1/C=N/Nc1nncc2ccccc12,48,0.5,13,37,19,1.7,·
O=C(c1[nH]c(C(F)(F)F)nc1-c1ccccc1)N1CCc2ccccc2C1,·,·,·,·,-21,·,·
N/C(=N\OC(=O)c1ccc(Cl)cc1Cl)c1ccc(Cl)cc1,54*,0.5,18,15,87*,1.5,·
Cc1ccccc1Nc1nc(N)nc(CCl)n1,·,·,14,·,91*,·,·
O=C(c1ccco1)N1CCN(c2ncnc3c2cnn3-c2ccccc2)CC1,-4,1,4,15,-2,1.6,5
COc1ccc2oc(C(=O)Nc3ccc(C)cn3)c(C)c2c1,·,·,·,·,33,·,·
O=C(NCCCN1CCCC1=O)c1cccc(C(F)(F)F)c1,-4,1,1,1,-9,0.92,-3
Cc1nc2ccc([N+](=O)[O-])cc2nc1C,-3,1,15,5,-18,1.4,·
